Source: PubChem BioAssay (The Scripps Research Institute Molecular Screening Center)
Shown are actives, neighbours in structure and some others; about 3.3% of the full set was active somewhere.
PRMT1 inh – inhibitors of human PRMT1; Q99873; recombinant PRMT1, activity-based probe fluorescence polarization; inhibition, % at 2.79 µM; 370,000 tested, 1.3% active; AID 652257;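 active = inhibition above about 21% made by adding two undisclosed values, limit read from the data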
SIAE primary – human SIAE inhibition, primary screen. Q9HAT2. SIAE FP-Rh probe binding, fluorescence polarization. inhibition, % at 9.66 µM. 370,000 tested, 0.69% active. AID 1053197;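 active = inhibition above a cutoff: mean of compounds within the control limits plus 3 SD of those, cut at about 17% in these data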;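 note: 0% = plate median of compound wells and 100% = probe without SIAE protein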
rCAG binder – r(CAG) repeat RNA binding; TO-PRO-1 dye displacement fluorescence; inhibition, % at 3 µM; 370,000 tested, 1.3% active;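 active = inhibition above the plate cutoff, the mean of all test compounds on that plate plus 3 SD, cut at about 35% in these data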;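 note: 0% = DMSO alone and 100% = 100 µM mitoxantrone as full dye displacement; higher means more dye released from RNA so lower well fluorescence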
HTRA1 inh – blocks human HTRA1 serine peptidase | inhibition, % at 5.96 µM | recombinant HTRA1, FP-rhodamine activity-based probe, fluorescence polarization | 340,000 tested, 0.5% active | Q92743; in the data active = inhibition above about 36%;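 note: 0% = enzyme with DMSO and 100% = wells lacking enzyme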
Target sequence (Q92743 whole entry, looked up): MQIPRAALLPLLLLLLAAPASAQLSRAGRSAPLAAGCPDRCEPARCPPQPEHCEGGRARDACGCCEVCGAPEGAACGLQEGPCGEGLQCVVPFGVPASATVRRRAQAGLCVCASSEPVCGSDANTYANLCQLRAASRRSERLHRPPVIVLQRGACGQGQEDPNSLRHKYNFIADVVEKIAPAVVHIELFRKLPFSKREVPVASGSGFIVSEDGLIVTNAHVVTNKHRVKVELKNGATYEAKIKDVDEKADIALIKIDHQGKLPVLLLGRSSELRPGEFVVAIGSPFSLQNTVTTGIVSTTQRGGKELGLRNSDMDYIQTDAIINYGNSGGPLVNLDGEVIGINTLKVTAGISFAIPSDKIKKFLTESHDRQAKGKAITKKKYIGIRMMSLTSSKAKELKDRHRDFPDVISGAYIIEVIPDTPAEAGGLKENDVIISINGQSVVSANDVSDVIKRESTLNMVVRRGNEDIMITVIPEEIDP
mABHD4 FP – inhibitors of mouse ABHD4 | Q8VD66 | purified mABHD4, FP-Rh probe fluorescence polarization | inhibition, % at 8.92 µM | 370,000 tested, 0.54% active | AID 720543;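 active = inhibition exceeding the mean over every tested compound plus 3 SD, cut at about 30% in these data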;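 note: 0% = plate median of compound wells and 100% = S159A mutant with DMSO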
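Material: mouse ABHD4 enzyme, wild type; Benchmarks: S159A mutant high control, sample median low control; Buffer or medium: HEPES pH 7.0, NaCl, Pluronic buffer; Signal: fluorescence polarization; Read-out: percent inhibition of probe binding, normalized to plate controls; Timing: pre-incubation 45 min, probe exposure 60 min, at 25 °C; Dosing: 8.92 µM, single dose.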
PRMT1 confirm – confirmation of human PRMT1 inhibitors. shares compounds with PRMT1 inh. recombinant His-PRMT1, activity-based probe fluorescence polarization. inhibition, % at 2.79 µM. 3,300 tested, 42% active;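 active = mean inhibition across replicates above the hit cutoff derived for the earlier primary screen, cut at about 22% in these data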
An asterisk follows results filed as active; i = inactive; x = not tested or not shown.

SMILES	PRMT1 inh	SIAE primary	rCAG binder	HTRA1 inh	mABHD4 FP	PRMT1 confirm
CC(C)(O)C#Cc1ccc(CN2CCN(Cc3ccccc3)C(CCO)C2)s1 (stereo not drawn)	-10	-8	-10	14	2	x
CCCCCNC(=O)C(c1ccc(OC)cc1)n1c(=O)c(-c2ccco2)nc2ccccc21 (stereo not drawn)	28*	-8	32	x	-10	14
Cc1ccc(-c2cc(C(=O)Nc3nccs3)c3ccccc3n2)o1	36*	3	21	-20	3	12
COC(=O)c1c(NC(=O)CCC(=O)O)sc2c1CCCCC2	1	8	9	-3	1	x
CC(=O)Nc1ccc(SCC(=O)N(C)CC(=O)Nc2ccccc2Cl)cc1	58*	-1	4	4	5	61*
O=C(SCC(O)C(O)CS)c1cccs1 (stereo not drawn)	65*	2	5	-6	-4	54*
O=C(Sc1ccc(Cl)cc1)c1ccccn1	47*	8	-4	3	10	44*
Cc1c(Cl)cccc1NC(=O)CSC(N)=O	31*	-6	-1	7	-2	96*
O=c1[nH]c(-[n+]2ccccc2)c(/C=N/NC([S-])=Nc2ccccc2)s1	50*	-1	-34	4	15	15
COc1cc(NC(=O)C2CCCN(S(=O)(=O)c3cc(OC)ccc3OC)C2)cc(OC)c1 (stereo not drawn)	4	4	4	x	-7	x
O=C1/C(=C/c2ccccn2)SC(=S)N1NS(=O)(=O)c1ccccc1	2	7	32	-6	0	x
CN(c1ccccc1)S(=O)(=O)c1ccc(NC(=O)c2ccccc2)cc1	0	-13	1	-46	-18	x
O=C(NNS(=O)(=O)c1ccc([N+](=O)[O-])cc1)c1ccccc1	-2	5	0	0	-2	x
Cc1onc(C(=O)NN)c1C(=O)Nc1ncc(C(F)(F)F)cc1Cl	0	6	6	9	-1	x
COC(=O)COc1ccc2c(c1)O/C(=C\c1ccco1)C2=O	31*	1	29	18	15	1
CCN(CC)CCn1c2ccccc2c2nc3ccccc3nc21	-5	-5	8	-1	-3	x
Cc1ccc(S(=O)(=O)N2C[C@@H]3[C@H]4CC[C@H](C4)[C@@H]3[C@@H](C)[C@H]2c2ccco2)cc1	-3	-1	8	-23	-10	x
COc1ccc2c(c1)CNC2CS(=O)(=O)NCc1ccccc1 (stereo not drawn)	-4	2	8	x	0	x
O=C(CN1C(=O)NC2(CCc3ccccc32)C1=O)NCc1ccc(Cl)cc1 (stereo not drawn)	-3	-2	-2	-3	-1	x
CCc1ccc(C(=O)COC(=O)CNC(=O)COc2ccccc2)cc1	3	3	-2	-5	3	x
CCN(c1ccccc1)S(=O)(=O)c1ccc(Cl)c(C(=O)N(CC2CCCO2)C2CCS(=O)(=O)C2)c1 (stereo not drawn)	-3	-4	-7	-1	3	x
CCN(CC)CCSC(=O)C(c1ccccc1)c1ccccc1	76*	7	-1	x	0	40*
COc1cc(CNc2ccc3[nH]c(=O)[nH]c3c2)cc(Br)c1OCC(=O)NC(C)(C)C	25*	2	-4	14	14	12
CCc1ccc[n+](-c2[nH]c(=O)sc2/C=N/NC([S-])=Nc2ccccc2)c1	87*	7	-99	12	24	40*
COc1cccc(/C=C2\SC(=S)N(c3cccnc3)C2=O)c1OC	10	-5	2	4	-9	x
SMILES	PRMT1 inh	SIAE primary	rCAG binder	HTRA1 inh	mABHD4 FP	PRMT1 confirm
CC(=O)Nc1ccc(SCc2csc(C)n2)cc1	7	3	6	7	-7	x
O=C(O)CCC(=O)Nc1sc2c(c1C(=O)Nc1ccccc1)CCCCC2	38*	-3	15	9	14	5
O=C(O)c1ccc(COc2ccc(CO)cc2Cl)cc1	-2	9	3	3	-8	x
CCCCN(C)CCCNC(=O)C1CCC(CNS(=O)(=O)c2c(C)cc(C)cc2C)CC1 (stereo not drawn)	-3	2	-10	-27	2	x
O=C(NCCc1ccccc1F)C1C(=O)Nc2ccccc2C(=O)N1C1CCCCC1 (stereo not drawn)	1	5	-1	x	-19	x
O=C(Nc1ccccc1C(=O)O)c1cccc(F)c1	1	-1	0	-6	1	x
CC(C)C(=O)Nc1nnc(Cc2c[nH]c3ccccc23)s1	-6	-1	-2	3	-5	x
O=C1C=CC(=O)N1CCCCCCCCCCN1C(=O)C=CC1=O	82*	0	0	-3	-2	98*
C=C1C(=O)C23C(O)C1CCC2C12CCCC(C)(COC(C)=O)C1C(O)C3(O)OC2 (stereo not drawn)	31*	5	3	-3	8	33*
COC(=O)c1cc(-c2cc3ccccc3o2)c(=O)n2c1CCC2	-7	4	4	x	0	x
CN(C)c1ncnc2c1NC1=C(S2)C(=NCCCC(=O)O)CC(C)(C)C1	17	2	0	0	7	x
O=C(NCc1n[nH]c(=S)n1-c1cccc(C(F)(F)F)c1)c1ccc(S(=O)(=O)N2CCCC2)cc1	9	0	11	-7	-8	x
Oc1c(C=Nc2cccnc2)sc2ccccc12	65*	-14	2	3	-15	45*
CC1CCCN(CCCNS(=O)(=O)c2cc3c(cc2Br)CCN3C(=O)C2CC2)C1 (stereo not drawn)	4	-2	6	x	2	x
O=C(O)CSC1CC(=O)N(c2ccc(Cl)c(Cl)c2)C1=O (stereo not drawn)	48*	-8	10	-7	-1	36*
CC(=O)Nc1ccc(SC[C@H](CC(C)C)N2CCN(CCc3ccccc3)CCC2=O)cc1	40*	-4	-2	-5	-3	40*
CC(=O)n1nc(-c2ccc(C)cc2)nc1NCc1ccc(F)cc1	-4	-2	-2	-7	-8	x
Cc1ccc(C(=O)/C=C\C(=O)c2ccc(C)cc2)cc1	40*	0	3	-1	1	57*
CN(C)c1ccc(/C=N\NC(=S)SCN2C(=O)C3CCC(C)(C2=O)C3(C)C)cc1 (stereo not drawn)	43*	1	13	19	10	8
